Reference: ChEMBL document CHEMBL1128308, “Synthesis and antiinflammatory activity of certain 5,6,7,8-tetrahydroquinolines and related compounds” (J Med Chem, 1995)

Assays:
[1] = molecular target: T1, Polyunsaturated fatty acid 5-lipoxygenase (Rattus norvegicus) (UniProt P12527); assay: Inhibition of 5-lipoxygenase pathway was evaluated in rat polymorphonuclear assay by compound (50 uM) ability to inhibit formation of 5-HETE
T1 sequence (whole entry): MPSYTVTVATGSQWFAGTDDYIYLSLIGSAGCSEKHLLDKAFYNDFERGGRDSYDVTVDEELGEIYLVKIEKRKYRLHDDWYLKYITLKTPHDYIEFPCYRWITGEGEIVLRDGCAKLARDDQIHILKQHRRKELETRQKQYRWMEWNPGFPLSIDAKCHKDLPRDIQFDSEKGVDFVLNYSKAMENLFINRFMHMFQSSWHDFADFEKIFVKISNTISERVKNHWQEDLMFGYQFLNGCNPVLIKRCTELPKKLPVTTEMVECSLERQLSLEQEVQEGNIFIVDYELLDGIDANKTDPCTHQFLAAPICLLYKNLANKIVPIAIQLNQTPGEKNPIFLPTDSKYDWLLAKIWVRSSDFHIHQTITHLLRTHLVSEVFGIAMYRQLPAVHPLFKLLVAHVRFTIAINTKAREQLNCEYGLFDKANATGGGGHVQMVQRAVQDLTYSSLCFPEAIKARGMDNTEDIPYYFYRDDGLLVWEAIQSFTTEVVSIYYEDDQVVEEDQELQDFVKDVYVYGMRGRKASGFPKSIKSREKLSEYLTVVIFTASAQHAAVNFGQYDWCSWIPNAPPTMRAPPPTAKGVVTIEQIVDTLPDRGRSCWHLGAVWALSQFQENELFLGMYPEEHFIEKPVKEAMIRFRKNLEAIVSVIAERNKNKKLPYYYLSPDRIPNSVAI
Procedure, shortened: (§1)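 Rat polymorphonuclear leucocytes at 10^7 cells/mL in HBSS (Mg2+, Ca2+, 10 mM cysteine) were preincubated with compound, added in DMSO, for 10 min at 37 °C with shaking. Radiolabeled eicosanoids (5-HETE for the 5-LO pathway, TXB2 for the CO pathway) were separated by HPLC and detected with an in-line radioactivity detector. Results are given as percent change at 10 µM or 50 µM.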

Rattus norvegicus [2] = assay: Antiinflammatory activity by rat Carrageenan edema assay at 50 mg/kg peroral administration (3h edema).; format: functional; settings: route oral
Procedure, shortened: (§2)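 Groups of six male Sprague-Dawley rats (150-165 g) were dosed po in 0.5% methyl cellulose. One hour later, 0.1 mL of 1% carrageenan was injected subplantar into the right hind paw. Edema was taken as the 3 h paw volume minus the zero-time volume and expressed as percent change versus vehicle; screening dose was 50 mg/kg po.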

Rattus norvegicus [3] = assay: Antiinflammatory activity by rat adjuvant arthritis assay at 30 mg/kg peroral administration (uninjected paw at day 16).; settings: route oral
[4] = molecular target: T1, Polyunsaturated fatty acid 5-lipoxygenase (Rattus norvegicus); assay: Inhibition of 5-lipoxygenase pathway in rat polymorphonuclear assay (inhibition of 5-HETE formation); procedure, shortened: as §1
[5] = molecular target: T1, Polyunsaturated fatty acid 5-lipoxygenase (Rattus norvegicus); assay: Inhibition of 5-lipoxygenase pathway in rat polymorphonuclear assay, by ability to inhibit formation of LTB4 AT 10 uM
[6] = molecular target: T1, Polyunsaturated fatty acid 5-lipoxygenase (Rattus norvegicus); assay: 5-lipoxygenase Inhibitory activity against rat polymorphonuclear leucocytes using 5-HETE; procedure, shortened: as §1
Rattus norvegicus [7] = species: Rattus norvegicus; assay: Anti-inflammatory activity by rat acute gastric irritation assay, activity is expressed as Ulcerogenic dose (UD50).; format: functional, Stomach
Procedure, shortened: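 Male Sprague-Dawley rats (190-220 g) were fasted for 18 h, then given compound in 0.5% Tween 80 by gastric intubation at 1 mL/100 g, with groups of 8 scored blind. At 4 h, gastric irritation was scored 0-3: 0 none, 1 redness, 2 ≤5 lesions, 3 >5 lesions. The ulcerogenic dose is the dose at which 50% of rats had at least one lesion.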

[8] = molecular target: T1, Polyunsaturated fatty acid 5-lipoxygenase (Rattus norvegicus)
[9] = molecular target: T1, Polyunsaturated fatty acid 5-lipoxygenase (Rattus norvegicus); remark: listed apart in the source
Rattus norvegicus [10] = species: Rattus norvegicus; assay: Anti-inflammatory activity by rat adjuvant Arthritis assay..
Rattus norvegicus [11] = assay: Anti-inflammatory activity by rat carrageenan edema assay. (3h edema).; format: functional; procedure, shortened: as §2
[12] = molecular target: T1, Polyunsaturated fatty acid 5-lipoxygenase (Rattus norvegicus); remark: listed apart in the source
[13] = molecular target: Cyclooxygenase (Rattus norvegicus) (UniProt P35355+Q63921)

| Structure (SMILES) | Change (Rattus norvegicus [2]) [%] | Change (Rattus norvegicus [3]) [%] | Change [4] [%] | Change [5] [%] | also measured |
| --- | --- | --- | --- | --- | --- |
| Cc1ccc(/C=C2\CCCc3cc(C)cnc32)cc1 | -47 | 17 |  |  | Change [1]: -28% |
| Cc1cc2c(nc1C(O)c1cccs1)CCCCC2 (stereo unspecified) | -9.5 | -6 | 37 | 34 |  |
| Cc1ccc(C(O)Cc2ccc3c(n2)CCCCC3)cc1 (stereo unspecified) | -41 | 28 | -14 | -29 |  |
| COc1cc(/C=C2\CCCc3cc(C)cnc32)ccc1O | -36 | -1 |  |  |  |
| Cc1ccc(C(O)c2ccc3c(n2)CCCCC3)cc1 (stereo unspecified) | -26 | -33 | -28 | -25 |  |
| COc1cc(/C=C2\CCCc3cc4ccccc4nc32)ccc1OC(C)=O | -39 | 14 |  |  | Change [1]: -100% |
| Cc1ccc(C(=O)c2nc3c(cc2C)CCCCC3)cc1 | -59 | -26 | -49 | -52 |  |
| Cc1cc2c(nc1C(O)c1ccccc1)CCCCC2 (stereo unspecified) | -45 | -45 | -29 | -4 |  |
| Cc1ccc(C(O)c2nc3c(cc2C)CCC3)cc1 (stereo unspecified) | -3.5 | -2 | -45 | -43 |  |
| Cc1cccc(C(=O)C2CCCc3cccnc32)c1 (stereo unspecified) | -6 | -16 |  | -11 | Change [6]: 23% |
| Cc1ccc([C@@H](O)[C@@H]2CCCc3cc(C)cnc32)cc1 | -15 | -3 | -27 | -11 |  |
| Cc1cnc2c(c1)CCCC2S(=O)(=O)c1ccccc1 (stereo unspecified) | -22 | -2 | 0 | 6 |  |
| Cc1ccc(/C=C2\c3ncc(C)cc3CCC2(C)C)cc1 | -48 | 8 |  | 86 | Change [6]: 97% |
| CC(C)Cc1ccc(C(C)C(=O)O)cc1 (stereo unspecified) [IBUPROFEN] |  |  |  |  | UD50 (Rattus norvegicus [7]): 42 mg/kg; IC50 [8]: > 50 µM; IC50 [9]: > 50 µM; ED50 (Rattus norvegicus [10]): 95 mg/kg |
| Cc1ccc(C(O)c2nc3c(cc2C)CCCC3)cc1 (stereo unspecified) | -12.5 | -34 | -44 | -23 |  |
| Cc1ccc(C(N)c2nc3c(cc2C)CCCCC3)cc1 (stereo unspecified) | -10 | -3 | -23 | -29 |  |
| Cc1ccc([C@@H](O)[C@H]2c3ncc(C)cc3CCC2(C)C)cc1 | -19 | -39 | 27 | 8 |  |
| Cc1ccnc2c1CCC/C2=C/c1ccnc2ccccc12 | -36 | -38 |  | -23 | Change [6]: -5% |
| COc1cccc(C(O)c2nc3c(cc2C)CCCCC3)c1 (stereo unspecified) | -28 | -14 | -34 | -50 |  |
| Cc1cc2c(nc1C(O)c1cccnc1)CCCCC2 (stereo unspecified) | -14 | 18 | -5 | 9 |  |
| Cc1ccc([C@H](O)[C@@H]2CCCc3cc(C)cnc32)cc1 | -33 | 49 | -49 | -48 |  |

| Structure (SMILES) | Change (Rattus norvegicus [2]) [%] | Change (Rattus norvegicus [3]) [%] | Change [4] [%] | Change [5] [%] | also measured |
| --- | --- | --- | --- | --- | --- |
| Cc1cnc2c(c1)CCCC2Sc1ccccc1 (stereo unspecified) | -21 | -27 |  | -39 | Change [6]: -50% |
| Cc1cc2c(nc1C(O)c1cccc(Cl)c1)CCCCC2 (stereo unspecified) | -28 | 30 | -42 | -51 |  |
| NC1=NN(c2cccc(C(F)(F)F)c2)CC1 [BW-755C] |  |  |  |  | ED50 (Rattus norvegicus [11]): 72 mg/kg; IC50 [12]: 10 µM; IC50 [9]: 11 µM; ED50 (Rattus norvegicus [10]): 38 mg/kg |
| COc1cc(/C=C2\CCCc3c(C)ccnc32)ccc1OC(C)=O | -45 | 23 |  |  | Change [1]: -100% |
| COC(c1ccc(C)cc1)c1nc2c(cc1C)CCCCC2 (stereo unspecified) | -9.5 | -26 | -10 | -12 |  |
| Cc1ccnc2c1CCC/C2=C\c1ccncc1 | -15 | 3 |  | -4 | Change [6]: 9% |
| Cc1ccc(C(=O)C2CCCc3c(C)ccnc32)cc1 (stereo unspecified) | -12 | 19 |  | -34 | Change [6]: -41% |
| Cc1cnc2c(c1)CCCC2[S+]([O-])c1ccccc1 (stereo unspecified) | -25 | 13 | 50 | 13 |  |
| COc1ccc2cc([C@H](C)C(=O)O)ccc2c1 |  |  |  |  | IC50 [12]: > 100 µM; IC50 [9]: > 100 µM; IC50 [13]: 0.1 µM |
| Cc1cc2c(nc1C(O)c1ccc(C(F)(F)F)cc1)CCCCC2 (stereo unspecified) | -24 | -18 | 5 | 40 |  |
| Cc1ccc(C(C)(O)c2nc3c(cc2C)CCCCC3)cc1 (stereo unspecified) | 2.5 | -4 | -14 | -13 |  |
| CC(c1cc2ccccc2s1)N(O)C(N)=O (stereo unspecified) |  |  |  |  | IC50 [12]: 0.3 µM; IC50 [9]: 0.4 µM; IC50 [13]: 16 µM |
| Cc1ccc(C(=O)C2CCCc3c(C)ccnc32)cc1C (stereo unspecified) | -25 | -28 |  | -53 | Change [6]: -50% |
| Cc1ccnc2c1CCC/C2=C/c1ccncc1 | -17 | -49 |  | -25 | Change [6]: -17% |
| Cc1ccc(Cc2nc3c(cc2C)CCCCC3)cc1 | -26 |  | -37 | -57 |  |
| C/C(=C1/CCCc2c(C)ccnc21)c1ccc(C)cc1 | -15 | 0 |  | -18 | Change [6]: 1% |
| C/C(=C1\CCCc2c(C)ccnc21)c1ccc(C)cc1 | -15 | -14 |  | -22 | Change [6]: 7% |
| Cc1ccc([C@@H](O)[C@@H]2CCCCc3cccnc32)cc1 | -33 | -42 | -37 | -37 |  |
| Cc1ccc([C@H](O)[C@@H]2CCCCc3cccnc32)cc1 | -26 | -32 | -31 | -37 |  |
| Cc1ccc(S(=O)(=O)NC2CCCc3cc(C)cnc32)cc1 (stereo unspecified) | -33 | 77 |  | 2 | Change [6]: -16% |
